Measurements: ChEMBL document CHEMBL4385646, “Structural development of 1H-pyrazolo-[3,4-b]pyridine-4-carboxylic acid derivatives as human peroxisome proliferator-activated receptor alpha (PPARα)-selective agonists” (Bioorg Med Chem Lett, 2019)
Active and inactive are the calls of the source. The rule behind the calls is not given here.

Assays:
[1] = biological target: T1, Peroxisome proliferator-activated receptor alpha (Homo sapiens) (UniProt Q07869); experiment: Transactivation of human GAL4-fused PPARalpha LBD expressed in human HepG2 cells at 1 uM after 24 hrs by dual renilla-luciferase reporter gene assay relative to fenofibrate; assay type: cell-based
T1 sequence (whole entry): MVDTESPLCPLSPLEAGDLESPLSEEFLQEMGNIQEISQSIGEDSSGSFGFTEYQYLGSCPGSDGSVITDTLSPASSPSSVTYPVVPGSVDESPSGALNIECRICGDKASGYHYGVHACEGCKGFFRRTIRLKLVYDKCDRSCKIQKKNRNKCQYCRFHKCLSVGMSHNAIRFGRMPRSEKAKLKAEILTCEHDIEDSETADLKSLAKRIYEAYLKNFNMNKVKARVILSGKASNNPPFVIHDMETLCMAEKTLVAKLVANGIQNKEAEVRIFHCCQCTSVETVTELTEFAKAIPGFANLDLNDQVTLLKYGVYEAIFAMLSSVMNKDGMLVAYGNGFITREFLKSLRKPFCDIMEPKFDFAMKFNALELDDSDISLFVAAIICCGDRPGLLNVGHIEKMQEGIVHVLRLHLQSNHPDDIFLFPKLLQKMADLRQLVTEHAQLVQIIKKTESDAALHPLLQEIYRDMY
In short: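 HepG2 cells cotransfected with 4xUAS-tk-luc and pBIND-hPPARα. Cells treated 24 h with compound at 1 μM final; fenofibrate 10 μM served as reference and 0.1% DMSO as vehicle. Read-out by reporter gene luciferase assay.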

[2] = biological target: T2, Peroxisome proliferator-activated receptor alpha (Homo sapiens, UniProt Q07869); experiment: Transactivation of human GAL4-fused PPARalpha LBD expressed in human HepG2 cells after 24 hrs by renilla luciferase reporter gene assay; assay type: cell-based
T2 sequence (Q07869 whole entry): T1 sequence (whole entry)

[3] = biological target: Peroxisome proliferator-activated receptor alpha (Homo sapiens) (UniProt Q07869); experiment: Displacement of fluormone pan-PPAR green from GST-tagged human PPARalpha ligand binding domain after 3 hrs by TR-FRET assay
[4] = Solubility of the compound in pH 7.4 PBS at 100 uM incubated for 10 mins under shaking condition by HPLC analysis; assay type: physicochemical
In short: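 Aqueous solubility determined in PBS, pH 7.4; reported in μM.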

[5] = Apparent permeability from apical to basolateral side in human Caco2 cells at 25 uM measured up to 2 hrs by LC/MS/MS analysis; assay type: ADME, cell-based; conditions: Caco-2
In short: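 Caco-2 monolayers; permeability measured apical-to-basolateral (A–B) at 25 μM compound, reported as ×10⁻⁶ cm/s.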

[6] = Protein binding in human plasma at 20 uM after 5 hrs by LC/MS/MS analysis; assay type: ADME, cell-free; conditions: 5 h, 20 µM
In short: (§1)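 Compound at 20 μM incubated with plasma at 37°C for 5 h; percent bound to protein determined. Final DMSO 0.2%.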

[7] = Protein binding in rat plasma at 20 uM after 5 hrs by LC/MS/MS analysis; assay type: ADME, cell-free; conditions: 5 h, 20 µM; in short: as §1
[8] = Metabolic stability in human liver microsomes assessed as parent compound remaining at 0.5 uM after 60 mins in presence of NADPH by LC/MS/MS analysis; assay type: ADME, Microsome; conditions: microsomes, 1 h, 0.5 µM
In short: (§2)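 Compound at 0.5 μM incubated with liver microsomes at 37°C for 1 h; result given as percent remaining. Final DMSO 0.2%.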

[9] = Metabolic stability in rat liver microsomes assessed as parent compound remaining at 0.5 uM after 60 mins in presence of NADPH by LC/MS/MS analysis; assay type: ADME, Microsome; conditions: microsomes, 1 h, 0.5 µM; in short: as §2
[10] = biological target: T1, Peroxisome proliferator-activated receptor alpha (Homo sapiens); experiment: Transactivation of human […] PPARalpha LBD expressed in human HepG2 cells at 1 uM by renilla luciferase reporter gene assay relative to control; assay type: cell-based

Compound | activation relative to fenofibrate [1] | EC50 [2] | other results
CC(C)c1nn(-c2ccc(Cl)cc2)c2nc(C3CC3)cc(C(=O)O)c12 | 114 | > 2740 nM | –
CC(C)c1nn(-c2ccc(F)cc2)c2ncc(C(=O)O)c(Cl)c12 | 6.21 | – | –
Cc1cc(C(=O)O)c2c(C(C)(C)C)nn(-c3ccc(Cl)cc3)c2n1 | 2.26 | – | inhibition [3]: inactive
CCc1cc(C(=O)O)c2c(C(C)C)nn(-c3cccc(Cl)c3)c2n1 | 192 | > 2270 nM | –
CCC(C)c1nn(-c2ccc(Cl)cc2)c2nc(C3CC3)cc(C(=O)O)c12 (stereo not drawn) | 224 | 460 nM | –
O=C(O)c1cc(C2CC2)nc2c1c(C1CCC1)nn2-c1ccc(Cl)cc1 | 88.3 | – | –
Cc1cc(C(=O)O)c2c(C)nn(-c3ccccc3)c2n1 | 13.6 | – | –
Cc1cc(C(=O)[O-])c2c(C(C)C)nn(-c3ccc(Cl)cc3)c2n1.[Na+] | – | – | solubility at 10 min, 100 µM [4]: > 95 µM; Papp A→B at 2 h, 25 µM [5]: 22.5 ×10⁻⁶ cm/s; PPB [6]: 99.7%; PPB [7]: 98.9%; Stability [8]: 91%; Stability [9]: 92%
CC(C)c1nn(-c2cccc(Cl)c2)c2nc(C3CC3)cc(C(=O)O)c12 | 163 | > 1340 nM | –
CCc1cc(C(=O)O)c2c(C(CC)CC)nn(-c3ccc(Cl)cc3)c2n1 | 213 | 1240 nM | –
CCc1cc(C(=O)O)c2c(C(CC)CC)nn(-c3ccc(F)cc3)c2n1 | 250 | 1530 nM | –
CCc1cc(C(=O)O)c2c(C(C)C)nn(-c3ccc(Cl)cn3)c2n1 | 16.2 | – | –
CC(C)c1nn(-c2ccc(F)cc2)c2nc(C3CC3)cc(C(=O)O)c12 | – | – | fold change (FC) [10]: 151
CCC(CC)c1nn(-c2ccc(Cl)cc2)c2nc(C)cc(C(=O)O)c12 | 183 | > 3570 nM | –
Cc1cc(C(=O)O)c2c(C(C)C)nn(-c3cccc(OCc4ccccc4)c3)c2n1 | 47.4 | – | –
CCC(Cc1cc(C)nc2c1c(C(C)C)nn2-c1ccc(F)cc1)C(=O)O (stereo not drawn) | 1.53 | – | –
CCc1cc(C(=O)O)c2c(C3CCCC3)nn(-c3ccc(Cl)cc3)c2n1 | 78.2 | – | –
Cc1cc(C(=O)O)c2c(C3CC3)nn(-c3ccc(Cl)cc3)c2n1 | 24.6 | – | –
CC(C)(Sc1ccc(CCN(CCCCC2CCCCC2)C(=O)NC2CCCCC2)cc1)C(=O)O | 200 | – | –
O=C(O)c1cc(C2CC2)nc2c1c(C1CCCC1)nn2-c1ccc(Cl)cc1 | 76.8 | – | –
CC(C)c1nn(-c2ccc(Br)cc2)c2nc(C3CC3)cc(C(=O)O)c12 | 199 | 1980 nM | –
CC(C)c1nn(-c2ccc(Cl)cc2)c2nc(-c3ccccc3)cc(C(=O)O)c12 | 243 | 1800 nM | –
Cc1cc(C(=O)O)c2c(C(C)(C)C)nn(-c3cccc(Cl)c3)c2n1 | 5.75 | – | –
Cc1cc(C(=O)O)c2c(C3CCCC3)nn(-c3ccc(Cl)cc3)c2n1 | 64.8 | – | –

Continued, in another order:

activation relative to fenofibrate [1] | EC50 [2] | Compound | other results
205 | 1450 nM | CCC(CC)c1nn(-c2ccc(F)cc2)c2nc(C)cc(C(=O)O)c12 | –
251 | 1230 nM | CCc1cc(C(=O)O)c2c(C(C)C)nn(-c3ccc(Br)cc3)c2n1 | –
96.7 | – | Cc1cc(C(=O)O)c2c(C(C)C)nn(-c3cccc(Cl)c3)c2n1 | –
111 | 1760 nM | CCc1cc(C(=O)O)c2c(C(C)C)nn(-c3ccc(I)cc3)c2n1 | –
111 | 2410 nM | Cc1cc(C(=O)O)c2c(C(C)C)nn(-c3ccc(I)cc3)c2n1 | –
176 | 680 nM | CCC(C)c1nn(-c2ccc(Cl)cc2)c2nc(C)cc(C(=O)O)c12 (stereo not drawn) | –
196 | 1390 nM | CCc1cc(C(=O)O)c2c(C(C)C)nn(-c3ccc(Cl)cc3)c2n1 | –
79.2 | 2060 nM | Cc1cc(C(=O)O)c2c(C(C)C)nn(-c3ccc(F)cc3)c2n1 | –
51 | – | Cc1cc(C(=O)O)c2c(C(C)C)nn(-c3ccc(Cl)c(Cl)c3)c2n1 | –
85.2 | > 4010 nM | Cc1cc(C(=O)O)c2c(C(C)C)nn(-c3ccc(Br)cc3)c2n1 | –
26 | – | Cc1cc(C(=O)O)c2c(C(C)C)nn(-c3ccc(C(F)(F)F)cc3)c2n1 | –
